# MEKK2mut PB1 HTS – signal of MEK5 binding to mutant human MEKK2 PB1 domain; percent response, % at 10 µM; bead flow cytometry, Alexa488-MEK5 binding to MEKK2 mutant; 290,000 tested, 0.35% active; AID 1530; in the data active = percent response above about 24%, passing the limit was not always enough
# IMP-1 inh-1 – inhibitors of Pseudomonas aeruginosa IMP-1 metallo-beta-lactamase. inhibition, % at 5.6 µM. purified IMP-1, nitrocefin hydrolysis, epi-absorbance fluorescence. 290,000 tested, 0.45% active;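 active = inhibition above the mean plus 3 SD of all compounds in the same screening run, cut at about 4.5% in these data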;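 also: 0% = IMP-1 with DMSO and 100% = DMSO wells lacking enzyme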
#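 Material – recombinant IMP-1 enzyme, purified · Amount – IMP-1 0.2 nM before substrate addition · Medium – HEPES buffer pH 7.1 with ZnSO4 and Brij 35 · Timing – 25 °C, 15 min preincubation, 25 min reaction · Measured by – plate fluorescence quenching by hydrolysis product, ex 480/em 530 nm · Read-out – percent enzyme inhibition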
# VIM-2 inh – blocks Pseudomonas aeruginosa VIM-2 metallo-beta-lactamase | purified VIM-2, nitrocefin hydrolysis, epi-absorbance fluorescence | inhibition, % at 5.6 µM | 290,000 tested, 0.89% active;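 active = inhibition above the mean of all tested compounds plus 3 SD, cutoff set per screening run, cut at about 7.5% in these data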;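 also: red hydrolysis product quenches plate fluorescence so inhibitors raise well fluorescence; 0% = enzyme with DMSO and 100% = DMSO without enzyme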
# MEKK2wt PB1 HTS – raises or lowers MEK5 binding to wildtype human MEKK2 PB1 domain; bead flow cytometry, Alexa488-MEK5 binding to MEKK2 WT; actives lie on both sides; binding response (% of control), % at 10 µM; 290,000 tested, 1.1% active; in the data active = binding response below about 67% or above about 130%
# MEKK3 PB1 HTS – raises or lowers MEK5 binding to the human MEKK3 PB1 domain | Q99759 | bead-based flow cytometry, Alexa488-MEK5 binding to MEKK3; actives lie on both sides; 0 = blocked by unlabeled MEK5, 100 = vehicle | binding response (% of control), % at 10 µM | 290,000 tested, 1.4% active | AID 1529;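 active = binding response more than 3 SD above or below the average of its plate-row segment, actives on both sides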;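 also: Alexa488 bead fluorescence after subtracting the streptavidin-only scavenger bead signal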
# IMP-1 inh-2 – IMP-1 inhibition, counter-screen for VIM-2 inhibitors; shares compounds with VIM-2 inh; purified IMP-1, nitrocefin hydrolysis, epi-absorbance fluorescence; inhibition, % at 5.6 µM; 1,300 tested, under 10 active; AID 1856; call rule not given here;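 also: 0% = enzyme with vehicle and 100% = vehicle without enzyme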
# VIM-2 FRET inh – counter-screen for VIM-2 inhibitors: epi-absorbance artifacts via FRET; 1,300 tested, 23% active; shares compounds with VIM-2 inh; purified VIM-2, CCF2 FRET substrate hydrolysis; AID 1857; inhibition, % at 5.6 µM;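 active = inhibition above the mean of all tested compounds plus 3 SD, cut at about 19% in these data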;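 also: 0% = VIM-2 plus DMSO and 100% = no enzyme wells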
# TEM-1 counter – selectivity counter-screen for VIM-2 inhibitors: E. coli TEM-1 inhibitors; shares compounds with VIM-2 inh; Purified TEM-1, nitrocefin hydrolysis, epi-absorbance fluorescence; inhibition, % at 5.6 µM; 1,300 tested, 3% active;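 active = inhibition above that campaign's mean inhibition plus 3 SD, cut at about 0.46% in these data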;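 also: 0% = TEM-1 with DMSO and 100% = TEM-1 with 100 µM potassium clavulanate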
# Target sequence (P62593 whole entry, looked up): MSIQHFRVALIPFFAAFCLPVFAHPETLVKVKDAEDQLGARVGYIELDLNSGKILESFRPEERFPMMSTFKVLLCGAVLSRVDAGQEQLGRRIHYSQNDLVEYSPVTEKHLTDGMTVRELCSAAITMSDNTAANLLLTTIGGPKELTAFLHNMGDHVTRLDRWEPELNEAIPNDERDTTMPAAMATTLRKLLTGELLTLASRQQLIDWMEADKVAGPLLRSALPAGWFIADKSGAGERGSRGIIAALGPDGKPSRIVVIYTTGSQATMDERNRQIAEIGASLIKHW
# VIM-2 inh conf – confirmation of P. aeruginosa VIM-2 metallo-beta-lactamase inhibitors. shares compounds with VIM-2 inh. purified VIM-2, nitrocefin hydrolysis, epi-absorbance. inhibition, % at 5.6 µM. 1,300 tested, 96% active;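 active = inhibition of the VIM-2 beta-lactamase enzyme above about 11% from the earlier first-round screen, limit read from the data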;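 also: 0% = VIM-2 with DMSO and 100% = buffer wells without enzyme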
# * hit, by the source's call; x = no result shown; [ ] = another dose, or the depositor's remark. In the library only some 3.4% were active in any assay of this set; here they are far more common.
SMILES,MEKK2mut PB1 HTS,IMP-1 inh-1,VIM-2 inh,MEKK2wt PB1 HTS,MEKK3 PB1 HTS,IMP-1 inh-2,VIM-2 FRET inh,TEM-1 counter,VIM-2 inh conf
CC(=O)c1sc(N)c(C(=O)OC(C)C)c1C,1,-3,-2,107,105,x,x,x,x
CCC12CC3CC(C1)CC(C(=O)O)(C3)C2,-2,-3,-2,100,96,x,x,x,x
CCCCCn1c(SCc2ccncc2)nc2cc(C(=O)NCc3ccco3)ccc2c1=O,0,-6,-2,99,98,x,x,x,x
CCOC(=O)c1cc(-c2ccccc2)n(CCC(=O)N2CCN(c3ccc(OC)cc3)CC2)c1C,-1,0,-4,2.0*,95,x,x,x,x
O=C(c1cccc(S(=O)(=O)N2CCCC2)c1)c1cccc(S(=O)(=O)N2CCCC2)c1,10,-5,-5,109,107,x,x,x,x
CCc1cc(=O)oc2cc(C)cc(OCC(=O)NC3CCN(Cc4ccccc4)CC3)c12,2,-4,13*,108,100,-3,0,-5,24*
NC(N)=Nc1nc(-c2ccccc2)c2ccccc2n1,5,-3,14*,135,117,-3,-6,-4,27*
Cc1ccc(-c2csc3nc(C)n(N)c(=O)c23)cc1,-1,-3,0,104,104,x,x,x,x
O=C(C1=C(O)C(=O)N(Cc2cccnc2)C1c1ccccn1)c1cccs1 (stereo not drawn),4,-4,16*,106,104,-3,41*,-5,32*
Cc1ccccc1OCC(O)CN1CCC(C)CC1 (stereo not drawn),-47,2,1,0.0*[inhibitor],1.0*[inhibitor],x,x,x,x
COc1cccc(CCc2nnc(CCC(=O)N(C)C3CC(C)(C)NC(C)(C)C3)o2)c1,4,-3,-2,109,103,x,x,x,x
COC(=O)c1ccc(Nc2nc(-c3ccncc3)nc3ccccc23)cc1,-17,-2,3,92,92,x,x,x,x
CCN(CC)CCNC(=O)c1cc2c(-c3cccc(OC)c3)nn(C)c2s1,2,-2,14*,116,102,-2,4,-4,23*
CC(C)Oc1ccc(Cn2c(-c3ccco3)n[nH]c2=S)cc1,2,-6,16*,106,91,-3,45*,-10,27*
Cc1nnsc1C(=O)NNS(=O)(=O)c1ccccc1,8,1,0,104,102,x,x,x,x
O=C(Oc1ccc(Br)cc1C(=O)/C=C/c1ccccc1F)c1ccco1,x,-4,-2,x,x,x,x,x,x
O=C(O)CCC(=O)N1CCN(c2ccc(C(=O)c3ccc(F)cc3)cc2)CC1,-3,-2,16*,94,97,-3,0,-6,7
COc1ccc(COC(=O)c2c(C)nn(-c3ccccc3)c2Cl)cc1,6,-1,0,111,105,x,x,x,x
COc1nc(NC(C)C)nc(N(C#N)CN2C(=O)c3ccccc3S2(=O)=O)n1,-8,12*,7,100,99,x,x,x,x
Cc1cc(NC(=O)Nc2ccc(C)c(C)c2)no1,-4,-4,-1,96,98,x,x,x,x
Cn1c(SCC(=O)N2c3ccccc3Sc3ccccc32)nc2ccccc21,-1,-6,-6,96,102,x,x,x,x
Cc1ccc(-c2n[nH]c(=S)n2Cc2ccccc2)cc1,0,0,12*,96,104,-3,29*,-10,16*
O=C(O)C(c1ccccc1)N1C(=O)c2cccc3cccc(c23)C1=O (stereo not drawn),19,4,20*,100,103,3,39*,-7,27*
Cn1c(SCC(=O)O)nc2sc3c(c2c1=O)CCC3,1,-2,14*,102,100,-4,30*,-6,22*
